23 molecules from ChEMBL document CHEMBL5344427, “Small Molecule Ligands of the BET-like Bromodomain, SmBRD3, Affect Schistosoma mansoni Survival, Oviposition, and Development” (J Med Chem, 2023) can be followed below.

Activity calls are given as the source filed them. No cut-off for these calls is given here.

Data set [1] deals with Schistosoma mansoni. The data set can be described thus: Antiparasitic activity against Schistosoma mansoni adult worms assessed as lethality at 20 uM incubated for 72 hrs. It counts as functional, organism-based.
Data set [2] can be described thus: Binding affinity to Schistosoma mansoni BRD3 BD 2 assessed as dissociation constant by ITC analysis.
The test system of data set [3] is Schistosoma mansoni. In words: Antiparasitic activity against Schistosoma mansoni assessed as effect on schistosomula phenotype incubated for 72 hrs by high content imaging analysis. It counts as functional, organism-based. In a few lines:
(§1)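 Schistosomula from mechanically transformed cercariae, 120/well, dosed from 10 mM DMSO stock at 20 and 10 μM final in duplicate (0.625% DMSO), ≥4 independent screens (Z′ >0.35). Auranofin 10 μM positive and DMSO negative controls. Phenotype and motility read by high content imaging after 72 h.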

Data set [4] relates to Schistosoma mansoni. The data set can be described thus: Antiparasitic activity against Schistosoma mansoni assessed as effect on schistosomula motility incubated for 72 hrs by high content imaging analysis. It counts as functional, organism-based. In short, it runs like this: as §1
The subject of data set [5] is Schistosoma mansoni. The data set can be described thus: Antiparasitic activity against Schistosoma mansoni assessed as effect on schistosomula phenotype at 10 to 20 uM incubated for 72 hrs by high content imaging analysis. The settings on record: dose 10-20 µM. It counts as functional, organism-based. In a few lines:
as §1

For data set [6], the system named is Schistosoma mansoni. In words: Antiparasitic activity against Schistosoma mansoni assessed as effect on schistosomula motility at 10 to 20 uM incubated for 72 hrs by high content imaging analysis. Type of data set: functional, organism-based. The settings on record: dose 10-20 µM. In short, it runs like this:
as §1

In data set [7] the test system is Schistosoma mansoni. In words: Antiparasitic activity against Schistosoma mansoni adult worms assessed as reduction in worm pairing at 20 uM incubated for 72 hrs by imaging analysis. Type of data set: functional, organism-based. In short, it runs like this:
(§2)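 Adult worm pairs perfused from TO mice infected percutaneously 7 weeks earlier with 180 cercariae; 1 pair/well in duplicate, dosed at 20 μM in 0.2% DMSO for 72 h. Motility scored by digital image processing (WormassayGP2); in vitro laid eggs counted and pairing noted. DMSO negative and praziquantel positive controls; n = 2 independent screens, 2 technical replicates each.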

Data set [8] relates to Schistosoma mansoni. The data set can be described thus: Antiparasitic activity against Schistosoma mansoni assessed as inhibition of miracidia to sporocyst transformation at 0.5 to 25 uM incubated for 48 hrs by enumeration method. It counts as functional, organism-based. The settings on record: dose 0.5-25 µM. In a few lines: (§3)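 Miracidia hatched from eggs, washed in Chernin's balanced salt solution, 15–25 per well. Exposed to 0.5, 2.0, 5.0, 10 and 25 μM final in 1% DMSO, 48 h at 26 °C in the dark. Dead, partially and fully transformed parasites counted as % of population. Three independent experiments, two technical replicates each; CBSS/1% DMSO negative control.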

Data set [9] in a line: Prodrug conversion in Schistosoma mansoni adult worms assessed as 4-{(2S,4R)-1-acetyl-2-methyl-4-[(quinolin-6-yl)amino]-1,2,3,4-tetrahydroquinolin-6-yl}benzoic acid metabolite formation at 20 uM incubated for 24 hrs followed by compound washout thrice and subsequent addition of fresh medium without compound by LC-MS analysis. It counts as ADME. In short, it runs like this:
(§4)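 Adult worms exposed to 20 μM compound for 24 h, medium exchanged three times, worms then lysed; parent and acid levels in lysate quantified by LCMS.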

Data set [10] in a line: Drug uptake in Schistosoma mansoni adult worms at 20 uM incubated for 24 hrs followed by compound washout thrice and subsequent addition of fresh medium without compound by LC-MS analysis. It counts as ADME. In short, it runs like this:
as §4

A short description of data set [11]: Prodrug conversion in Schistosoma mansoni adult worms assessed as ester hydrolysis in media at 20 uM incubated for 24 hrs followed by compound washout thrice and subsequent addition of fresh medium without compound by LC-MS analysis. Type of data set: ADME.
For data set [12], the system named is Schistosoma mansoni. The data set can be described thus: Antiparasitic activity against Schistosoma mansoni assessed as inhibition of miracidia to sporocyst transformation incubated for 48 hrs by enumeration method. It counts as functional, organism-based. The settings on record: dose 0.5-25 µM. In a few lines: as §3
Data set [13] concerns Schistosoma mansoni. In words: Binding affinity to Schistosoma mansoni BRD3 BD 2 assessed as thermal stability at 50 uM by DSF analysis. In a few lines:
(§5)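 Differential scanning fluorimetry on recombinant SmBRD3(1,2) tandem construct or SmBRD3(2) single domain, compounds at 50 μM; ΔTm as mean of n = 3 with SD.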

The subject of data set [14] is Schistosoma mansoni. In words: Binding affinity to Schistosoma mansoni BRD3 BD 1 and 2 assessed as thermal stability at 50 uM by DSF analysis. In short, it runs like this: as §5
The test system of data set [15] is Schistosoma mansoni. In words: Antiparasitic activity against Schistosoma mansoni adult worms assessed as reduction in oviposition at 20 uM incubated for 72 hrs by imaging analysis. It counts as functional, organism-based. In short, it runs like this: as §2
The test system of data set [16] is Schistosoma mansoni. The data set can be described thus: Antiparasitic activity against Schistosoma mansoni adult worms assessed as effect on worm motility at 20 uM incubated for 72 hrs by imaging analysis. Type of data set: functional, organism-based. In a few lines:
as §2

Data set [17] has as its system Schistosoma mansoni. In words: Binding affinity to Schistosoma mansoni BRD3 BD 2 by ITC analysis.
Data set [18] is described as follows: Prodrug conversion in Schistosoma mansoni adult worms assessed as 3-(3,5-dimethylisoxazol-4-yl)-5-(hydroxy(phenyl)methyl)phenol metabolite formation at 20 uM incubated for 24 hrs followed by compound washout thrice and subsequent addition of fresh medium without compound by LC-MS analysis. Type of data set: ADME.
Data set [19] has as its system Schistosoma mansoni. The data set can be described thus: Binding affinity to Schistosoma mansoni BRD3 BD 1 assessed as thermal stability at 50 uM by DSF analysis.
The nature of data set [20]: Binding affinity to Schistosoma mansoni BRD3 BD 1 and 2 assessed as dissociation constant by ITC analysis.

For `CCOC(=O)c1ccc(-c2ccc3c(c2)[C@H](Nc2ccc4sccc4c2)C[C@H](C)N3C(C)=O)cc1`, the result in the data set on Schistosoma mansoni [1] was inactive.
In the case of `CC(=O)N1c2ccc(-c3ccc(C(=O)O)cc3)cc2[C@H](Nc2ccc3sccc3c2)C[C@@H]1C`, the result with Schistosoma mansoni [1] was inactive. In addition, the pKd in data set [2] is reported as 6.3.
On to `CC(=O)N1c2ccc(-c3ccc(C(=O)O)cc3)cc2[C@H](Nc2ccc3[nH]ccc3c2)C[C@@H]1C`, for which, in the data set on Schistosoma mansoni [1], the outcome was inactive. Also, the EC50 in the data set with Schistosoma mansoni [3] was 2.97 µM; in the data set on Schistosoma mansoni [4] it was 1.81 µM. The pKd in data set [2] came to 6.2.
`CCOC(=O)c1ccc(-c2ccc3c(c2)[C@H](Nc2ccc4ccoc4c2)C[C@H](C)N3C(C)=O)cc1`: the result in the data set on Schistosoma mansoni [1] was inactive. Moreover, the Kd in data set [2] came out at 1.18 µM.
For `CCOC(=O)c1ccc(-c2ccc3c(c2)[C@@H](Nc2ccc4ccsc4c2)C[C@@H](C)N3C(C)=O)cc1`, the result in the data set on Schistosoma mansoni [1], in the data set on Schistosoma mansoni [5], in the data set on Schistosoma mansoni [6] and in the data set with Schistosoma mansoni [7] was inactive. Besides, the inhibition result with Schistosoma mansoni [8] was “Active”.
For `CCOC(=O)c1ccc(-c2ccc3c(c2)[C@H](Nc2ccc4ncsc4c2)C[C@H](C)N3C(C)=O)cc1`, in the data set on Schistosoma mansoni [1], the result was inactive. In addition, the Kd in data set [2] was 1.18 µM.
Turning to `CCOC(=O)c1ccc(-c2ccc3c(c2)[C@H](Nc2ccc4ncccc4c2)C[C@H](C)N3C(C)=O)cc1`, in the data set on Schistosoma mansoni [1], the outcome was inactive. Moreover, the Drug metabolism result in [9] and in [11] was “Metabolite_Detected” each time. In data set [10], the Drug uptake entry is listed as “Active”. Also, the Kd in [2] came to 0.364 µM. Moreover, the inhibition entry in the data set with Schistosoma mansoni [12] was “Dose-Dependent Effect”.
For `CC(=O)N1c2ccc(-c3ccc(C(=O)O)cc3)cc2[C@H](Nc2ccc(Cl)cc2)C[C@@H]1C`, the outcome in the data set with Schistosoma mansoni [13] and with Schistosoma mansoni [14] was Active. In the data set with Schistosoma mansoni [1], the outcome was inactive. The pKd in data set [2] came out at 5.7.
Take `CCOC(=O)c1ccc(-c2ccc3c(c2)[C@H](Nc2ccc4ccsc4c2)C[C@H](C)N3C(C)=O)cc1`: the outcome in the data set on Schistosoma mansoni [15], with Schistosoma mansoni [16] and with Schistosoma mansoni [7] was Active. Moreover, in the data set on Schistosoma mansoni [1], the outcome was inactive. The inhibition result with Schistosoma mansoni [12] is “Dose-Dependent Effect”.
Take `CC(=O)Oc1cc(-c2c(C)noc2C)cc(C(O)c2ccccc2)c1` (centres undefined): the result in the data set on Schistosoma mansoni [17] and with Schistosoma mansoni [1] was inactive. Moreover, the outcome with Schistosoma mansoni [5] and in the data set with Schistosoma mansoni [6] was Active. For the same molecule, the Drug metabolism result in [18] was “Metabolite_Detected”. In the data set on Schistosoma mansoni [8], the inhibition entry is “inactive”.
Turning to `CC(=O)N1c2ccc(-c3ccc(C(=O)O)cc3)cc2[C@H](Nc2ccc3ccsc3c2)C[C@@H]1C`, the result in the data set on Schistosoma mansoni [1] was inactive. Moreover, in [2], the negative logarithm of the Kd (pKd) was 6.2.
Take `Cc1noc(C)c1-c1cc(O)cc(C(O)c2ccccc2)c1` (centres undefined): the outcome with Schistosoma mansoni [19] and with Schistosoma mansoni [14] was Active. The outcome in the data set on Schistosoma mansoni [13], with Schistosoma mansoni [17] and with Schistosoma mansoni [1] was inactive.
As for `CC[C@@H]1C(=O)N(C)c2cnc(Nc3ccc(C(=O)NC4CCN(C)CC4)cc3OC)nc2N1C1CCCC1`, the outcome in the data set with Schistosoma mansoni [13] and with Schistosoma mansoni [14] was Active.
On to `Cc1noc(C)c1-c1cc(O)cc(C(O)c2ccc(F)cc2)c1` (centres undefined), for which the outcome in the data set on Schistosoma mansoni [17] and in the data set on Schistosoma mansoni [1] was inactive. Further, the inhibition entry in the data set on Schistosoma mansoni [8] was “inactive”.
As to `Cc1sc2c(c1C)C(c1ccc(Cl)cc1)=N[C@@H](CC(=O)OC(C)(C)C)c1nnc(C)n1-2`, the result in the data set with Schistosoma mansoni [19] and in the data set with Schistosoma mansoni [14] was Active. Besides, the result in the data set with Schistosoma mansoni [13], with Schistosoma mansoni [17] and in the data set with Schistosoma mansoni [1] was inactive. Besides, in data set [20], the Kd was 0.445 µM. For the same molecule, the pKd in [20] stood at 6.4. Further, in the data set on Schistosoma mansoni [8], the inhibition result is “Active”.
Turning to `COc1cc2c3c(cnc2cc1-c1c(C)noc1C)NC(=O)C3[C@H](C)c1ccccn1` (some centres undefined), the pKd in data set [2] is given as 5.2.
Regarding `Cc1noc(C)c1-c1cc(O)cc(C(O)c2cccnc2)c1` (centres undefined), the outcome with Schistosoma mansoni [17] and with Schistosoma mansoni [1] was inactive.
Regarding `CC(=O)N1c2ccc(-c3ccc(C(=O)O)cc3)cc2[C@@H](Nc2ccc3ccsc3c2)C[C@H]1C`, the result in the data set on Schistosoma mansoni [17], with Schistosoma mansoni [1], in the data set on Schistosoma mansoni [5] and with Schistosoma mansoni [6] was inactive.
For the molecule `CC(=O)N1c2ccc(-c3ccc(C(=O)O)cc3)cc2[C@H](Nc2ccc3ncccc3c2)C[C@@H]1C`, the result in the data set on Schistosoma mansoni [1] was inactive. Besides, the results for the EC50 with Schistosoma mansoni [3] and in the data set with Schistosoma mansoni [4] were 1.11 µM and 3.3 µM, respectively. In addition, the pKd in data set [2] is on record as 6.4.
Taken in the same sequence, the figures for `CC(=O)N1c2ccc(-c3ccc(C(=O)O)cc3)cc2[C@H](Nc2ccc3ncsc3c2)C[C@@H]1C` were “inactive”, 2.14 µM, 2.85 µM and 5.9.
For `O=C(C1CCCCC1)N1CC(=O)N2CCc3ccccc3C2C1` (centres undefined), the result in the data set with Schistosoma mansoni [1] was inactive.
As for `CCOC(=O)c1ccc(-c2ccc3c(c2)[C@H](Nc2ccc4[nH]ccc4c2)C[C@H](C)N3C(C)=O)cc1`, the outcome with Schistosoma mansoni [1] was inactive. The Kd in data set [2] stood at 0.651 µM.
On to `CC(=O)N1c2ccc(-c3ccc(C(=O)O)cc3)cc2[C@H](Nc2ccc3ccoc3c2)C[C@@H]1C`, for which, in the data set on Schistosoma mansoni [1], the result was inactive. For the same molecule, the EC50 was found to be 2.43 µM with Schistosoma mansoni [3] and 3.92 µM with Schistosoma mansoni [4]. Moreover, in [2], the pKd is 5.9.
